Results: ChEMBL document CHEMBL4265989, “ω-Hydroxylation of α-tocopheryl quinone reveals a dual function for cytochrome P450-4F2 in vitamin E metabolism” (Bioorg Med Chem, 2018)

Key:
Assay type in all cases: ADME
[1] = molecular target: T1, Cytochrome P450 4F2 (Homo sapiens, UniProt P78329); assay: Drug level in human liver microsomes treated with BSA bound d6-alpha-tocopheryl quinone assessed as CYP4F2-mediated compound formation at 4.4 mM preincubated for 10 mins followed by NADPH addition measured after 20 mins by LS-MS analysis
T1 sequence (P78329 whole entry): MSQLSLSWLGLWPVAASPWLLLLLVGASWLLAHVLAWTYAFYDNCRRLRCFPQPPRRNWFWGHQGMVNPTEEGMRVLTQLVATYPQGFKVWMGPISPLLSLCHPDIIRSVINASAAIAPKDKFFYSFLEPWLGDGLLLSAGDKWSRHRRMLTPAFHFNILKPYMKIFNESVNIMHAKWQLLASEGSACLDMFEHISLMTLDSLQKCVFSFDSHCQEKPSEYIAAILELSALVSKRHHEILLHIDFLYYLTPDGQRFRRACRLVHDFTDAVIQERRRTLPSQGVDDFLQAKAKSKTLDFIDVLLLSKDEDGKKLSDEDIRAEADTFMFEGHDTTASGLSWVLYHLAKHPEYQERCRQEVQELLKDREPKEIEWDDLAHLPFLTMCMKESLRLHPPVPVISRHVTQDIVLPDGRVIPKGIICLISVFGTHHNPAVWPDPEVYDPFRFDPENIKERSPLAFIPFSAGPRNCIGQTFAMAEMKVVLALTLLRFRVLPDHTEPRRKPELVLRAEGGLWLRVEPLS
How it was run: (§1)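 Pooled human liver microsomes (20 mg/ml protein) in 100 mM KH2PO4 pH 7.2. d6-αTQ–BSA complex added from a 4.4 mM stock. Preincubated 10 min at 37 °C, then NADPH added to 1 mM final (NAD at 1 mM if used); 20 min at 37 °C, then chilled on ice. d0-ω-hydroxy-αTQ added as internal standard, extracted with ethyl acetate then hexanes:MTBE. Read-out by positive-ion C18 LC-MS.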

[2] = molecular target: T1, Cytochrome P450 4F2; assay: Drug level in human liver microsomes treated with BSA bound d6-alpha-tocopheryl quinone assessed as CYP4F2-mediated compound formation by measuring compound retention time at 4.4 mM preincubated for 10 mins followed by NADPH addition measured after 20 mins by LS-MS analysis; how it was run: as §1
[3] = molecular target: T1, Cytochrome P450 4F2; assay: (§2) Drug level assessed as recombinant human CYP4F2 expressed in insect cell microsomes-mediated compound formation treated with BSA bound d6-alpha-tocopheryl quinone at 10 uM preincubated for 10 mins followed by NADPH addition measured after 20 mins in presence of recombinant human CYP reductase and cytochrome b5 by LS-MS analysis; details: recombinant enzyme
How it was run: (§3)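 Insect cell microsomes co-expressing recombinant human CYP4F2, cytochrome b5 and NADPH P450 reductase (100 pmol CYP/mL) in 100 mM KH2PO4 pH 7.2 with d6-αTQ–BSA complex (10 μM). Preincubated 10 min at 37 °C, then NADPH added to 1 mM final; 20 min at 37 °C, then chilled on ice. Internal standard d0-ω-hydroxy-αTQ added, extracted with ethyl acetate then hexanes:MTBE. Products identified by reversed-phase C18 LC-MS retention time and mass spectra.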

[4] = molecular target: T1, Cytochrome P450 4F2; assay: as §2, with “formation by measuring compound retention time” for “formation”; details: recombinant enzyme; how it was run: as §3

| SMILES | Drug metabolism [1] | Retention_time [2] | Drug metabolism [3] | Retention_time [4] |
| --- | --- | --- | --- | --- |
| [2H]C([2H])([2H])C1=C(C)C(=O)C(CC[C@](C)(O)CCC[C@H](C)CCC[C@H](C)CCCC(C)CO)=C(C([2H])([2H])[2H])C1=O (stereo not given in full) | Metabolite_Detected | 8.8 min | Metabolite_Detected | 8.8 min |
| [2H]C([2H])([2H])C1=C(C)C(=O)C(CC[C@](C)(O)CCC[C@H](C)CCC[C@H](C)CCCC(C)C(=O)O)=C(C([2H])([2H])[2H])C1=O (stereo not given in full) | Metabolite_Detected | 7.1 min | Metabolite_Detected | 7.42 min |
| [2H]C([2H])([2H])C1=C(C)C(=O)C(CC[C@](C)(O)CCC[C@H](C)CCC[C@H](C)CCCC(C)C)=C(C([2H])([2H])[2H])C1=O | Metabolite_Detected | 11.87 min | – | – |
